Experimental data reported in the EternaBench riboswitch data.

Tested on: MS2 coat protein
Test: apparent Kd, MS2 coat protein; higher = weaker binding; RNA-MaP array
Method in brief: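 Apparent Kd values come from the median of binding-curve fits to single clusters. To obtain them, designed RNAs transcribed on an Illumina sequencing chip from sequenced DNA templates were incubated at room temperature with fluorescently labeled MS2 coat protein at 1.5 nM to 3 μM, with or without input ligand, for 0.8–1.5 h at the lowest and 10–20 min at the highest concentrations. Designs measured on fewer than 10 clusters were excluded.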

[1] = designed as: ON switch for tryptophan, no ligand
[2] = ligand present: tryptophan, designed as: ON switch for tryptophan
[3] = designed as: OFF switch for tryptophan, no ligand
[4] = ligand present: tryptophan, designed as: OFF switch for tryptophan
[5] = designed as: OFF switch for theophylline, no ligand
[6] = ligand present: theophylline, designed as: OFF switch for theophylline
[7] = designed as: ON switch for flavin mononucleotide, no ligand
[8] = ligand present: flavin mononucleotide, designed as: ON switch for flavin mononucleotide
[9] = designed as: OFF switch for flavin mononucleotide, no ligand
[10] = ligand present: flavin mononucleotide, designed as: OFF switch for flavin mononucleotide
[11] = designed as: ON switch for theophylline, no ligand
[12] = ligand present: theophylline, designed as: ON switch for theophylline

Sequence	apparent Kd [9]	apparent Kd [10]	further results
CCUCCUUGUACGGCCGCCACUGCAUCUCUGGAUACUCCGAUAAUACAUGAGGAUCACCCAUGUUACAGGACCGGGUAUAUAUUAC			apparent Kd [1]: 15 nM; apparent Kd [2]: 16 nM
UGCCUAAAGUCGGCCGCCACUGAUGGUAUCCUCUCCUCGAGGUCACACAUGAGGAUCACCCAUGUCAGGACCGGGACUAGUGAGA			apparent Kd [3]: 7.89 nM; apparent Kd [4]: 10.4 nM
AUGUAGCCGUCGACUGUACCUUAUGCCGAUACCAGCUACCCGUGAAGCCCUUGGCAGCGGGAAACAUGAGGAUCACCCAUGUCAG			apparent Kd [5]: 23.9 nM; apparent Kd [6]: 41.3 nM
UUUAUUCUCUAUACAUGAGGAUCACCCAUGUCAAUGAUGUGCAGAAGGUGGUUCGGCUGUGACUCCAAGGAUAUGCAGAGAAUU			apparent Kd [7]: 513 nM; apparent Kd [8]: 115 nM
UACAUGAGGAUCACCCAUGUUAACGCUUAGAUGCAUCGACGUGAGGAUAUCGGGUUAAACCAGCACGAGAAGGCACAUCCAGAU			apparent Kd [7]: 34.5 nM; apparent Kd [8]: 20.2 nM
UAGAGGACGGGAGGAUAUUCAGGUACAUCAGCCGAAGGCACACAUGAGGAUCACCCAUGUGGGUCGAAGAAGGCCCAGUUGACG			apparent Kd [7]: 5.37 nM; apparent Kd [8]: 4.67 nM
UAAGAUUCUGUAGGAUAUCAAAUACAUGAGGAUCACCCAUGUAACCUGAUUUCUGAUCCUCAGUGUGAGAAGGACAAUUAAGCC	22.1 nM	21.2 nM	
CAUUCCAAGGCGGAGGAUAUUCGGAUCGCCACAUGAGGAUCACCCAUGUACGAGUAGUCUGCAACGAAGAAGGCCGUACGUCACCA			apparent Kd [7]: 10.5 nM; apparent Kd [8]: 6.57 nM
AAACUCCGCAAGAAGGGUAUUCAAUGAAGUUGUACAGGAUAUUGGCGCAGACAUGAGGAUCACCCAUGUAAGUUCUUCAUGGUU	125 nM	120 nM	
CGACCGCACGAGAAGGCUAGACAGCGGCGAUCUAGAGGAUAUCGACAUUCAACAUGAGGAUCACCCAUGUGAUUCCAACAAGCU	57.8 nM	69.6 nM	
GAACCUAUAGGAUAUACAUGAGGAUCACCCAUGUAGCCAUCUAUUCGUGGGACUAGGUGUAGAAGGAUAGCAAA	12.7 nM	11.8 nM	
GCAUCAUGAACGGCCGCCACUAAGGAAUGAGCGGCUCUUGCGAUACAUGAGGAUCACCCAUGUCUUAGGACCGGGUUCAUUGUCA			apparent Kd [1]: 234 nM; apparent Kd [2]: 127 nM
ACGAGCACCUCAGGAUAUGGAAAGGACUCUUCAUUGGCUACUCGAACAUGAGGAUCACCCAUGUUCCAGAAGGGAGGAGAAGCC	7.07 nM	11.6 nM	
UUUAGUCAAUCGGCCGCCACUGACAUGAGGAUCACCCAUGUAGGUAAGGAUCAACCUCGAAAGUACAGGACCGGGAUUCGCCUCU			apparent Kd [3]: 53.3 nM; apparent Kd [4]: 84 nM
CUGUGCGAACAGAAGGUGGCGUGUUAUCGGGACCAAGGAUAUGUUUACUAUUGUGACAAUUCACAUGAGGAUCACCCAUGUACA	21.7 nM	15.3 nM	
UGAAAACCGUCAUAAACAAACAUGAGGAUCACCCAUGUAGCUAAGGAUAUUGACAAACAAAGACUCAAGAAGGUAGAACCUACA	7.99 nM	7.26 nM	
CCAACCUGUCGAGCACCAUAACAUGAGGAUCACCCAUGUAUCAGAAGGUGUGUGAGUAAGGAAGACAAGGAUAUGACUCGACGC			apparent Kd [7]: 16.9 nM; apparent Kd [8]: 12.7 nM
ACUCGUUAAGGAUAUACUCGGUUUACUUGCAUGUUCGGCGCACAUGAGGAUCACCCAUGUAGAAGGUAAUAUUC	24.6 nM	27.2 nM	
UAGACGCACAAACAUGAGGAUCACCCAUGUGUACAGACGCUGCAGGAUAUCCUCUGAAGUUAGUAGGAGAAGGGCAAACAACCU			apparent Kd [7]: 44.5 nM; apparent Kd [8]: 27.3 nM
GAUCUAUCAGGAUAUAAGGCCUUGAACAUGAGGAUCACCCAUGUCCUCUUGGUUGCCGCGUUAGAAGGGAUGUGUU	202 nM	171 nM	
CGUCAACAUGAGGAUCACCCAUGUUUCGAUACCAGUGACCCUCUCCACCCUUGGCAGCGAGCGCCCGCGCCUGAUAAAUCUUCUA			apparent Kd [11]: 12.1 nM; apparent Kd [12]: 14.2 nM
UACGUAUUAGGAGGAUAUGGCCCUCAUCUUUGACAUGAGGAUCACCCAUGUGGACAUUACGCCACCCAGAAGGCCUUGCUCGGA	468 nM	344 nM	
GCGGGACUGUAGAAGGGUUAUCCUUAAGGUCUGAUCACAUGAGGAUCACCCAUGUAACGGGUGGAACAGGAUAUACCAGAUCGC	42 nM	48.4 nM	
UUAGCACAUGAGGAUCACCCAUGUCAGGAUAUACGGAAUGUCCUCUACAGGGCGCGCUGUAGAAGGGACCGGGC	9.53 nM	9.76 nM	
CGUAUAGCAGGAUAUACAUGAGGAUCACCCAUGUUUUUCGUUGUGUGGUGCCAAGCGUGUAGAAGGGCUUCCUC	52.4 nM	56.8 nM	
AAAUAAACCGAGGAUAUUAGAUUAGCAUACGAUUAAGAAGGCGGAACAUGAGGAUCACCCAUGUUGGGAGGUCU	67.8 nM	211 nM	
AGACCAUCCUUAGGAUAUGGCUAUCUUAUCAAGCCAGAAGGAAGGGCCUCAUCUAACAUGAGGAUCACCCAUGUGCGCAAGUUU	81.3 nM	51.9 nM	

Sequence	apparent Kd [9]	apparent Kd [10]	further results
UACUGCAAACAGAAGGUUGGAAGUCGGUUCUCCAAAGGAUAUGUACAUGAGGAUCACCCAUGUGCGCAAAUCGCACAGAGGAGG	14.6 nM	36.9 nM	
UAUUUAUCUAUUGUGACAAACAUGAGGAUCACCCAUGUAUACAGAAGGCAUUACCGAAUCUCGGAUGAGGAUAUGUUAUGGAGU	14 nM	33.9 nM	
AUUGGAGACUGGUACAUGAGGAUCACCCAUGUUAAUAACAGUAGAAGGCCCGCGGUUAGAAGAUGGGAGGAUAUACACGUGGGU	10.4 nM	17.8 nM	
AAUGAGGCCUCUCAACAUGAGGAUCACCCAUGUAACGGAACAAAGGAUAUGGUCCAACUACUAACCCAGAAGGUUGUGACAGAA			apparent Kd [7]: 49.1 nM; apparent Kd [8]: 40.6 nM
CAUUCGAAGGUGAGGAUAUAGCUACAGUUAAAUGUCUAGAAGGCACAUGAGGAUCACCCAUGUAGGGUCUCUCA	238 nM	630 nM	
ACGUUCCUGAGAGGAUAUUCCAACAUGAGGAUCACCCAUGUAGAUGGUCGAUGCUUCCAUUCAGCGAAGAAGGCUCUAAAGGGC	22.3 nM	15.7 nM	
CAUUGAGCAGCUGAUACCAGUGCCUGAACUUACAUGAGGAUCACCCAUGUAUGCCCAAAACACCCUUGGCAGCAGAGGAAGAUCG			apparent Kd [11]: 14.5 nM; apparent Kd [12]: 13.9 nM
AGCACAAUAGGAUAUACAUGAGGAUCACCCAUGUAGAAAUUUGGUACCCGGGUGUCUUGUAGAAGGAUAGAAGA	16.4 nM	15.1 nM	
AGUGCAAAUGUAGGAUAUGGACAUGAGGAUCACCCAUGUCAUUAAUAUUAUCGGUCCAAUUUUCUCCAGAAGGACAAAGGCUUG	11.6 nM	10.1 nM	
GCUUCACAUGAGGAUCACCCAUGUCCGGAUACCAGCUCUCCAGACAGCCCUUGGCAGCCGAGCGCCCGAUUAUAUACCCUAGGAG			apparent Kd [11]: 22 nM; apparent Kd [12]: 29.9 nM
AGUUCUGGAGGAUAUACAUCCUCAAUGUCCAACCUGCGGAUACAUGAGGAUCACCCAUGUAGAAGGCCACACAA	6.53 nM	9.75 nM	
CCAUGCGUUGAGAAGGUGCUCGGGAAUCCACAUGAGGAUCACCCAUGUUGACUAGUAAGGCAUCGCAAGGAUAUCAGCUAUCUC	28.8 nM	25.3 nM	
UGUCGCAGGUUAGAUACCAGCGAGGCGCGGGUAAAUGUUCACAUGAGGAUCACCCAUGUUCGCCCUUGGCAGCUAGUAGGCAUAA			apparent Kd [5]: 24.2 nM; apparent Kd [6]: 100 nM
ACACCUAUAGUGAGGAUAUAGAUCGAAACAAUCGACAAGAAGGCACAUGAGGAUCACCCAUGUAAGGCGCAAAU	6.55 nM	5.97 nM	
CGUUAAGGCGAGAAGGUGCCGUCCAACAUGAGGAUCACCCAUGUCGGUCGGUGAAUCAAGAGACGCAAGGAUAUCGACAUUAAC	3.01 nM	3.46 nM	
AAUGGGCGAGUAGAGCAUAAUUUCCACUCCCGAGGACCGGUACGGCCGCCACUCGUUCGCUCACAUGAGGAUCACCCAUGUGGUC			apparent Kd [3]: 32.3 nM; apparent Kd [4]: 57.2 nM
ACAACUCUCACAGGAUAUUGACAUGAGGAUCACCCAUGUAAUCCAGGGCGAACAUAGGACUGACACAAGAAGGGUGACACCAUC			apparent Kd [7]: 20.1 nM; apparent Kd [8]: 16.1 nM
CCUAGACAAGAGAAGGUUGAGAAGAAACUUUGCAAAGGAUAUCUAAACAUGAGGAUCACCCAUGUCGAUAUAUGGGUAGGCGAA	102 nM	91.4 nM	
GAGAGGCGCUAGAAGGCACGCGUUCGGAUUGAGUGAGGAUAUAGUCCUCUGCCACAUGAGGAUCACCCAUGUAGUUUGAUAGAG			apparent Kd [7]: 6.28 nM; apparent Kd [8]: 6.12 nM
AAAGAAAGAGUGAGGAUAUGAUAUAAACAAAAGUAACAGAAGGCACAUGAGGAUCACCCAUGUGACUAUAGAAU	6.08 nM	5.62 nM	
CUAAGAGUUACGGCCGCCACUAGUUGGGAUCCGCCCGUAAAAUCACAUGAGGAUCACCCAUGUCCUAGGACCGGGUAAUCGCAUU			apparent Kd [1]: 265 nM; apparent Kd [2]: 142 nM
CCUCCUCAUCGAGGAUAUUGGGUCUGACCUCCAUUUAGACAUGAGGAUCACCCAUGUAAAGUGUCCAAGAAGGCGAUACCGGGA			apparent Kd [7]: 817 nM; apparent Kd [8]: 648 nM
UUGGUUGGGAAAACGAUUUGCACAUGAGGAUCACCCAUGUCGAAGGAUAUGUGGCGCUGUUUGCGACAGAAGGUCGACCUCGCC			apparent Kd [7]: 15.5 nM; apparent Kd [8]: 14.9 nM
CGAAGAAAACGGAAAUCAAUAACAUGAGGAUCACCCAUGUCUCAGGAUAUAAGAGAAGGAUGUAGUUAGAAGGGAGAGUUAUGU			apparent Kd [7]: 54.7 nM; apparent Kd [8]: 42.4 nM
CCUGGAUCAGAUCUUAAAGGCGGUUCUGAUACCAGUCUUUUCCGAGACCCUUGGCAGCAGAACACAUGAGGAUCACCCAUGUAAA			apparent Kd [5]: 52.4 nM; apparent Kd [6]: 46.5 nM
AGGCAACAUGAGGAUCACCCAUGUCAGGAUAUAGUAAACACAAAUACGAGAAAUAUAACUAGAAGGGACAUAAU	16.6 nM	18.5 nM	
CUUGUAACCUAAGGAUAUGAUUAGGGCAUCACAUGAGGAUCACCCAUGUGGCGUGAUCCGAGCCUUCAGAAGGUAGGGGAGCAU	475 nM	479 nM	
